From ChEMBL document CHEMBL3352141, “Carboline- and phenothiazine-derivated heterocycles as potent SIGMA-1 protein ligands” (Eur J Med Chem, 2015)

How the values were obtained:
[1] = Selectivity index, ratio of IC50 for human SH-SY5Y cells to Ki for human sigma 1 receptor in human Jurkat cell membranes
Jurkat [2] = assay: Selectivity index, ratio of Ki for human sigma 2 receptor in human Jurkat cell membranes to Ki for human sigma 1 receptor in human Jurkat cell membranes; type: cell-based
Outline: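 The ratio divides sigma-2 Ki by sigma-1 Ki, both measured on Jurkat membranes. Sigma-2 used 25 nM [3H]-DTG with (+)-pentazocine masking, 1 h at room temperature. Sigma-1 used 15 nM [3H](+)-pentazocine, 2 h at 37 °C. Both assays ran in 5 mM Tris/HCl, pH 7.4, with filtration and scintillation read-out.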

[3] = Cytotoxicity against human SH-SY5Y cells after 72 hrs by MTT assay; type: cell-based
Outline: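 SH-SY5Y neuroblastoma cells were grown in DMEM with 2 mM L-glutamine, streptomycin, 100 IU/mL penicillin, 1 mM non-essential amino acids and 10% heat-inactivated FBS at 37 °C under 5% CO2. Cells were seeded at 2000 per well and serum-starved 24 h, then exposed to a concentration series in <0.1% DMSO. Viability was read by colorimetric MTT. IC50 is the mean of 2–3 independent experiments.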

[4] = molecular target: Sigma non-opioid intracellular receptor 1 (Homo sapiens, UniProt Q99720); assay: Displacement of [3H](+)-pentazocine from human sigma 1 receptor in human Jurkat cell membranes incubated for 2 hrs by liquid scintillation counting
[5] = Displacement of [3H]-DTG from human sigma 2 receptor in human Jurkat cell membranes incubated for 1 hr by liquid scintillation counting
Outline: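 Competition binding on Jurkat cell membranes (10–20 µg protein per tube) with 25 nM [3H]-DTG, plus (+)-pentazocine to saturate sigma-1 sites, across a range of test concentrations. Incubation was 1 h at room temperature in 5 mM Tris/HCl, pH 7.4. Bound ligand was separated by rapid GF/B filtration with ice-cold NaCl washes and counted by liquid scintillation. Nonspecific binding was measured under similar conditions.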

Jurkat [6] = assay: Selectivity index, ratio of Ki for sigma 2 receptor in rat cerebral cortex membranes to Ki for human sigma 1 receptor in human Jurkat cell membranes; type: cell-based
[7] = Displacement of [3H]-DTG from rat cerebral cortex membrane sigma 2 receptor incubated for 1 hr by liquid scintillation counting; type: tissue-based

Sequence of Sigma non-opioid intracellular receptor 1 (Q99720 whole entry): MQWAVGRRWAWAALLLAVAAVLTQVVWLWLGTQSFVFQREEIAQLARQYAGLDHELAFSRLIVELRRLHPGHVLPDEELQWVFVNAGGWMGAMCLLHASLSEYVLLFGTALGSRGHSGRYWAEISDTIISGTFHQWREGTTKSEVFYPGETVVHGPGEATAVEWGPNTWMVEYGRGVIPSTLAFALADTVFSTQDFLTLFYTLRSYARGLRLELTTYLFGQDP

SMILES | Ki [4] | Ki [7] | Selectivity Index [1] | Ratio Ki (Jurkat [2]) | IC50 [3] | Ki [5] | Ratio Ki (Jurkat [6])
CN(CCCN1c2ccccc2Oc2ccccc21)Cc1ccccc1 | > 200 nM |  | <350 | < 1 | 71900 nM | 180 nM | 
c1ccc2c(c1)CN(CCCN1c3ccccc3Oc3ccccc31)C2 | > 200 nM |  | <55 | < 1 | 11000 nM | 140 nM | 
CN(CCCn1c(=O)oc2cc3c(cc21)C(c1ccccc1)CC3=O)Cc1ccccc1 (stereo unspecified) | 72 nM |  | >1389 | 2.5 | > 100000 nM | 180 nM | 
c1ccc(C2c3[nH]c4ccccc4c3CCN2CCCN2CCCC2)cc1 (stereo unspecified) | 36 nM |  | 1328 | 9 | 47800 nM | 310 nM | 
CN(CCCN1C(=O)[C@H]2Cc3ccccc3CN2C1=O)Cc1ccccc1 |  | 764 nM |  |  | 19500 nM | 764 nM | 
CN(CCCN1c2ccccc2Oc2ccccc21)CCc1ccccc1 | 18 nM |  | 2606 | 4 | 46900 nM | 80 nM | 
CN(CCCN1C(=O)[C@@H]2Cc3ccccc3CN2C1=O)Cc1ccccc1 |  | 496 nM |  |  | > 100000 nM | 496 nM | 
CN(CCCn1c(=O)oc2cc3c(cc21)C(c1ccc(Cl)cc1)CC3=O)Cc1ccccc1 (stereo unspecified) | 160 nM |  | 31 | 0.3 | 5000 nM | 50 nM | 
c1ccc2c3c([nH]c2c1)CN(CCCN1CCCC1)CC3 | > 200 nM |  | <160 |  | 32900 nM | > 400 nM | 
c1ccc2c(c1)CN(CCCN1CCc3[nH]c4ccccc4c3C1)C2 | 72 nM |  | 694 | 2.5 | 50000 nM | 180 nM | 
O=C(CCCN1CCC(O)(c2ccc(Cl)cc2)CC1)c1ccc(F)cc1 [HALOPERIDOL] |  |  |  |  |  | 175 nM | 
CN(CCCN1c2ccccc2Sc2ccccc21)Cc1ccccc1 | 28 nM |  | 611 | 10 | 17100 nM | 280 nM | 
CN(CCCN1CCc2[nH]c3ccccc3c2C1)Cc1ccccc1 | 18 nM |  | 939 | 7 | 16900 nM | 130 nM | 

Further molecules by falling Ki [4], results first:

Ki [4] | Ki [7] | SMILES | Selectivity Index [1] | Ratio Ki (Jurkat [2]) | IC50 [3] | Ki [5] | Ratio Ki (Jurkat [6])
12 nM |  | c1ccc2c(c1)CN(CCCN1c3ccccc3Sc3ccccc31)C2 | 6942 | 8 | 83300 nM | 94 nM | 
11 nM |  | CN(CCCN1CCc2[nH]c3ccccc3c2C1)CCc1ccccc1 | 3018 | 18 | 33200 nM | 200 nM | 
11 nM |  | CN(CCCN1c2ccccc2Sc2ccccc21)CCc1ccccc1 | 782 | 28 | 8600 nM | 310 nM | 
11 nM |  | c1ccc2c(c1)CN(CCCN1CCc3oc4ccccc4c3C1)C2 | 7173 | 0.9 | 78900 nM | 9.9 nM | 
11 nM |  | CN(CCCN1CCc2c([nH]c3ccccc23)C1c1ccccc1)CCc1ccccc1 (stereo unspecified) | 1073 | 8 | 11800 nM | 93 nM | 
8.4 nM |  | c1ccc(C2c3[nH]c4ccccc4c3CCN2CCCN2Cc3ccccc3C2)cc1 (stereo unspecified) | 2179 | 13 | 18300 nM | 110 nM | 
8 nM |  | c1ccc2c(c1)CN(CCCN1CCc3c([nH]c4ccccc34)C1)C2 | 3112 | 14 | 24900 nM | 110 nM | 
7.2 nM |  | CN(CCCN1CCc2c([nH]c3ccccc23)C1)CCc1ccccc1 | 1611 | 13 | 11600 nM | 91 nM | 
6.2 nM |  | CN(CCCN1CCc2c([nH]c3ccccc23)C1)Cc1ccccc1 | 3177 | 2.4 | 19700 nM | 15 nM | 
5.3 nM | 416 nM | O=C1C2Cc3ccccc3CN2C(=O)N1CCCN1Cc2ccccc2C1 (stereo unspecified) |  | 103 |  | 416 nM | 78
4.3 nM |  | CN(CCCN1CCc2c([nH]c3ccccc23)C1c1ccccc1)Cc1ccccc1 (stereo unspecified) | 2163 | 23 | 9300 nM | 100 nM | 
2.5 nM |  | CN(CCCN1CCc2oc3ccccc3c2C1)CCc1ccccc1 | 10160 | 31 | 25400 nM | 78 nM | 
2 nM |  | CN(CCCN1CCc2oc3ccccc3c2C1)Cc1ccccc1 | 34450 | < 5 | 68900 nM | < 10 nM | 
